Assay outcomes as filed in PubChem BioAssay.
Yeast eIF2B: eIF2B (yeast) activity modulation. S. cerevisiae eIF2B-epsilon R284H, GCN4-lacZ luminescence. inhibition, % at 25 µM (by protocol). 27,000 tested, 0.91% active. AID 688;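 active = mutant luminescence inhibited past about 50% while wild type luminescence and mutant growth stay under set limits, limit read from the data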
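Times: 16 h growth with compound at 30 °C, 90 min Beta-Glo step; Assay system: yeast eIF2B-epsilon R284H mutant carrying GCN4–beta-galactosidase fusion; Measure: % inhibition of reporter signal and growth versus controls; Dosing: one concentration, 25 µM, 0.25% DMSO; Buffer or medium: YPD yeast growth medium; Measured by: Beta-Glo luminescence plus absorbance at 595 nm.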
* hit, by the source's call. This is one part of a sample in which hits are shown more often than they occur.

SMILES | Yeast eIF2B
CN(C(=O)c1cccc(C#N)c1)c1nnc(-c2cnccn2)s1 | 23
CCCCCOC(=O)CSc1n[nH]c(=O)[nH]c1=O | 19
CC[N+](CC)(CC)C/C(N)=N/O | -13
CCN(CC)CCn1c(NCc2cc(OC)ccc2OC)nc2ccccc21 | -8
Cc1cc(C)n(CCn2nc(C)cc2C)n1 | 29
CC(=O)Nc1ccc(S(=O)(=O)NC2(C(F)(F)F)NC(=O)N(C3CCCCC3)C2=O)cc1 (configuration not stated) | 13
CC(=O)N1N=C(c2ccncc2)OC12CCCC2 | 18
O=C(c1ccc(S(=O)(=O)N2CCOCC2)cc1)N(c1ccccc1)C1C=CS(=O)(=O)C1 (configuration not stated) | 18
CC1(C)Cc2c(cnn2-c2ccccc2)-c2c1c1ccccc1n2CC(O)CBr (configuration not stated) | 3
O=C(c1cc2nc(-c3ccc(F)cc3)cc(C(F)(F)F)n2n1)N1CCOCC1 | 6
O=C(Cc1ccccc1)N(c1ccc(F)cc1)C1C=CS(=O)(=O)C1 (configuration not stated) | 56*
CCOC(=O)COc1ccc(S(=O)(=O)NCc2ccco2)cc1 | 53*
Cc1ccccc1C(=O)Nc1ccc(S(=O)(=O)N2CCN(C)CC2)cc1 | -16
CCOC(=O)C1CCN(C(=O)c2sc3nc(-c4ccc(F)cc4)cn3c2C)CC1 | 11
Cc1cc(=O)oc2ccc(OCC(=O)N3CCc4ccccc43)cc12 | 50*
CCOC(=O)c1ccc(S(=O)(=O)N2CCN(C)CC2)cc1 | -35
COc1ccccc1-n1c(SCC(=O)Nc2ccc(C)cc2)nc(O)cc1=O | 22
O=C(OCCn1cncn1)c1cc2ccccc2oc1=O | 59*
CCCCOCP(=O)(CC)COCCCC | 9
CCC(C)(C)n1nnnc1CN(Cc1cccs1)Cc1cc2cc(OC)ccc2[nH]c1=O | 64*
CCCc1cc(C(=O)OC)c(NC(=O)c2cc(C)on2)s1 | 26
CCOC(=O)C1CCN(S(=O)(=O)c2c(C)n[nH]c2C)CC1 | -6
O=C(c1ccccc1)N(c1ccccc1)C1C=CS(=O)(=O)C1 (configuration not stated) | -2
Cc1ccc(CN(CC2CCCO2)C(=O)CN2C(=O)C(C(C)C)Oc3ccccc32)o1 (configuration not stated) | 59*
CCC(C)(C)NC(=O)CN(C(=O)CNS(=O)(=O)c1ccc(C)cc1)c1ccc2c(c1)OCCO2 | 21
SMILES | Yeast eIF2B
O=C(N1CCOCC1)N1CCN(C(=O)N2CCOCC2)CC1 | 55
C=CCNc1nc(-c2cccc(OC)c2O)nc2ccccc12 | 57*
O=C(Nc1ccccc1)c1ccc(S(=O)(=O)NCc2ccco2)cc1 | 43
Cc1cc2n(c(=O)c1C#N)CCCN2c1cccc(Cl)c1 | 45
Cc1ccccc1C(=O)Nc1ccccc1 | 21
CCn1c(C)[n+](CC(O)COCC2CC=CCC2)c2ccccc21 (configuration not stated) | 24
Clc1cccc(-c2nn3c(COc4ccccc4)nnc3s2)c1 | 56*
Cc1cc(C)n(-c2cc(=O)n(C)c(=O)n2C)n1 | 51*
CCCN(C(=O)c1cccs1)c1nnc(-c2ccncc2)s1 | 32
COc1ccc(C2(NC(C)=O)CCN(C(=O)c3ccco3)CC2)cc1 | 19
CN(C)CCCC1(O)c2ccccc2C=Cc2ccccc21 | 15
Cc1cccc(C)c1NC(=O)CSc1nc(-c2ccco2)cc(C(F)(F)F)n1 | 17
O=C(Cc1ccc(F)cc1)N(c1ccc(F)cc1)C1C=CS(=O)(=O)C1 (configuration not stated) | -26
O=C(Nc1ccc2oc(=O)ccc2c1)c1cccnc1Cl | 4
CC(NC(=O)CSc1nc2ccccc2c(=O)n1CCCO)c1ccccc1 (configuration not stated) | 53*
COc1cccc(-c2nc(N3CCCCC3C)c3ccccc3n2)c1O (configuration not stated) | 56*
CC(C)C(=O)N(c1ccc(F)cc1)C1C=CS(=O)(=O)C1 (configuration not stated) | 23
CCOC(=O)N1CCN(C(=O)COc2cc(=O)n(CC)c3ccccc23)CC1 | 68*
O=C1C2CC=CCC2C(=O)N1Cc1ccccc1 (configuration not stated) | 3
O=c1c2c3c(sc2n2c(=S)[nH]nc2n1Cc1ccccc1)CN(Cc1ccccc1)CC3 | -11
Cc1ccc(OCCCC(=O)Nc2ccc(S(=O)(=O)Nc3cc(C)on3)cc2)cc1 | 53*
CCCC(=O)c1cc2ccccc2oc1=O | 10
CC1(C)CC(=O)C(Sc2nnc(-c3ccc(NS(C)(=O)=O)cc3)n2Cc2ccco2)C(=O)C1 | 18
c1ccc(-c2nc(NC3CC3)nc(-n3ccnc3)n2)cc1 | -7
CC(Oc1ccc(Cl)cc1Cl)c1nc(-c2ccc(NC(=O)c3ccccn3)cc2)no1 (configuration not stated) | -8
SMILES | Yeast eIF2B
FC(F)(F)C(Oc1nc(Nc2ccc(Cl)cc2)nc(N2CCOCC2)n1)C(F)(F)F | -15
Cc1c(NC(=O)COc2ncnc3ccccc23)c(=O)n(-c2ccccc2)n1C | 31
Cc1ccc(Cn2nnnc2CN2CCC(O)(c3ccc(F)cc3)CC2)cc1 | 69*
CC1(C)SCC2C(=O)N3C(CSC3(C)C)C(=O)N21 (configuration not stated) | 18
Cn1c(SC2C(=O)CC(C)(C)CC2=O)nnc1-c1ccco1 | 60*
CC1CCc2c(sc3nc(C4CC4)nc(SCC(=O)NCc4ccco4)c23)C1 (configuration not stated) | 19
Oc1ccccc1C(=S)N1CCCCCC1 | 14
Cc1ccn(C(=O)c2cc3ccccc3oc2=O)n1 | 18
C=CCSC(=C(C#N)C#N)c1cc2c([nH]1)CCCC2 | 9
CC(C)c1nc2cc3ccccc3cc2[nH]1 | -8
O=C1CC(N2CCC(O)(c3ccc(Cl)cc3)CC2)C(=O)N1Cc1ccc(N2CCCC2=O)cc1 (configuration not stated) | 15
O=C(NCCCN1CCOCC1)c1cc2cc(Cl)cc(Cl)c2oc1=O | -11
Cc1cc(C)n2nc(C(=O)OCCOc3ccc(F)cc3)nc2n1 | -13
CC1=Nc2ccccc2/C1=C\c1nc(-c2ccc(C(F)(F)F)cc2)oc1O | -16
O=C(COc1ccc(Cl)cc1)Nc1ccccc1N1CCOCC1 | -9
CCOC(=O)N1CCN(C(=O)c2ccc(C)c(S(=O)(=O)Nc3ccccc3)c2)CC1 | -3
O=C(c1ccc(Cl)c(S(=O)(=O)N2CCOCC2)c1)N1CCN(Cc2ccccc2)CC1 | -41
O=C(c1ccc2c(c1)OCO2)N(c1ccc(F)cc1)C1C=CS(=O)(=O)C1 (configuration not stated) | 56*
c1ccc2c(N3CCCC3)nc(-c3ccncc3)nc2c1 | -4
O=C(c1ccc(N2CCNCC2)cc1)c1cccnc1 | 9
Cc1nc2nc(NCc3cccs3)nn2c(C)c1Cl | -5
CC1CCCCN1c1nc2nonc2nc1N1CCCCC1C (configuration not stated) | -15
O=C(N/C=N/O)C1=NOC(CNc2ncc(C(F)(F)F)cc2Cl)C1 (configuration not stated) | 27
CCCNC(=O)N1CCC(C(=O)c2cccc(F)c2)CC1 | 24
